# Tests used:
# Rattus norvegicus [1] = assay: Biodistribution of compound in rat gonads at 1440 min after intravenous administration; type: ADME, organism-based, Gonad; details: in vivo, 24 h
# How it was run: (§1)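 Time course in Sprague-Dawley rats after lateral tail-vein injection of the 99mTc complex in normal saline (~12.5 μCi/mL) at ~25 μCi/kg. Tissues were sampled at the stated times, washed with saline, blotted, weighed and γ-counted to give percent injected dose per g. Values are averages of male and female rats.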
# [2] = The compound was tested for the plasma binding in human; type: ADME, cell-free
# How it was run: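 Fresh heparinized human plasma (1.0 mL, obtained daily) was spiked with 0.02 mL test solution and incubated about 15 min. Duplicate samples went through saline-equilibrated Sephadex G-25 desalting columns by centrifugation. Eluate and gel were γ-counted for 1 min or to 1% σ error. % bound = net cpm eluate / net cpm (eluate + gel) × 100.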
# Rattus norvegicus [3] = assay: Biodistribution of compound in rat kidney at 180 min after intravenous administration; type: ADME, organism-based; details: in vivo, 3 h; how it was run: as §1
# Rattus norvegicus [4] = assay: Biodistribution of compound in rat liver at 1440 min after intravenous administration; type: ADME, organism-based; details: in vivo, 24 h; how it was run: as §1
# Rattus norvegicus [5] = assay: Biodistribution of compound in rat heart at 5 min after intravenous administration; type: ADME, organism-based; details: in vivo; how it was run: as §1
# Rattus norvegicus [6] = assay: Biodistribution of compound in rat bone at 180 min after intravenous administration; type: ADME, organism-based, Bone element; details: in vivo, 3 h; how it was run: as §1
# Rattus norvegicus [7] = assay: Biodistribution of compound in rat heart at 180 min after intravenous administration; type: ADME, organism-based; details: in vivo, 3 h; how it was run: as §1
# Rattus norvegicus [8] = assay: Biodistribution of compound in rat kidney at 45 min after intravenous administration; type: ADME, organism-based; details: in vivo, 0.75 h; how it was run: as §1
# Rattus norvegicus [9] = assay: Biodistribution of compound in rat eye at 180 min after intravenous administration; type: ADME, organism-based; details: in vivo, 3 h; how it was run: as §1
# Rattus norvegicus [10] = assay: Biodistribution of compound in rat lungs at 1440 min after intravenous administration; type: ADME, organism-based, Lung; details: in vivo, 24 h
# How it was run: (§2)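 Rats received the 99mTc complex in normal saline (~12.5 μCi/mL) by lateral tail vein injection at ~25 μCi/kg and were killed by cervical dislocation at the stated time. Tissues were washed with saline, blotted, weighed and γ-counted to give percent injected dose/g. Time-course values are averages of male and female rats.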
# Rattus norvegicus [11] = assay: Biodistribution of compound in rat bone at 5 min after intravenous administration; type: ADME, organism-based, Bone element; details: in vivo; how it was run: as §1
# Rattus norvegicus [12] = assay: Biodistribution of compound in rat bone marrow at 45 min after intravenous administration; type: ADME, organism-based; details: in vivo, 0.75 h; how it was run: as §1
# Rattus norvegicus [13] = assay: Biodistribution of compound in rat gonads at 45 min after intravenous administration; type: ADME, organism-based, Gonad; details: in vivo, 0.75 h; how it was run: as §1
# Rattus norvegicus [14] = assay: Biodistribution of compound in rat urine at 1440 min after intravenous administration; type: ADME, organism-based; details: in vivo, 24 h; how it was run: as §2
# Rattus norvegicus [15] = assay: Biodistribution of compound in rat liver at 5 min after intravenous administration; type: ADME, organism-based; details: in vivo; how it was run: as §2
# Rattus norvegicus [16] = assay: Biodistribution of compound in rat heart at 45 min after intravenous administration; type: ADME, organism-based; details: in vivo, 0.75 h; how it was run: as §1
# Rattus norvegicus [17] = assay: Biodistribution of compound in rat bone marrow at 90 min after intravenous administration; type: ADME, organism-based; details: in vivo, 1.5 h; how it was run: as §1
# Rattus norvegicus [18] = assay: Biodistribution of compound in rat kidney after 5 min of administration; type: ADME, organism-based; details: in vivo
# How it was run: (§3)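 Female Sprague-Dawley rats (150–200 g) received the 99mTc complex in normal saline (~12.5 μCi/mL) via a lateral tail vein at ~25 μCi/kg. They were killed by cervical dislocation 5 min after injection. Tissues were washed with saline, blotted, weighed and γ-counted, and the read-out was percent injected dose per g tissue.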
# Rattus norvegicus [19] = assay: Biodistribution of compound in rat muscle at 45 min after intravenous administration; type: ADME, organism-based, Muscle tissue; details: in vivo, 0.75 h; how it was run: as §2
# Rattus norvegicus [20] = assay: Biodistribution of compound in rat liver after 5 min of administration; type: ADME, organism-based; details: in vivo; how it was run: as §3
# Rattus norvegicus [21] = assay: Biodistribution of compound in rat muscle at 5 min after intravenous administration; type: ADME, organism-based, Muscle tissue; details: in vivo; how it was run: as §2
# Rattus norvegicus [22] = assay: Biodistribution of compound in rat heart at 360 min after intravenous administration; type: ADME, organism-based; details: in vivo, 6 h; how it was run: as §1
# Rattus norvegicus [23] = assay: Biodistribution of compound in rat blood at 5 min after intravenous administration; type: ADME, organism-based; details: in vivo; how it was run: as §1
# Rattus norvegicus [24] = assay: Biodistribution of compound in rat urine at 360 min after intravenous administration; type: ADME, organism-based; details: in vivo, 6 h; how it was run: as §2
# Rattus norvegicus [25] = assay: Biodistribution of compound in rat blood at 90 min after intravenous administration; type: ADME, organism-based; details: in vivo, 1.5 h; how it was run: as §1
# Rattus norvegicus [26] = species on record: Rattus norvegicus; assay: The compound was tested for the plasma binding in rat; type: ADME, organism-based
# Rattus norvegicus [27] = assay: Biodistribution of compound in rat bone at 45 min after intravenous administration; type: ADME, organism-based, Bone element; details: in vivo, 0.75 h; how it was run: as §1
# Rattus norvegicus [28] = assay: Biodistribution of compound in rat kidney at 360 min after intravenous administration; type: ADME, organism-based; details: in vivo, 6 h; how it was run: as §1
# Rattus norvegicus [29] = assay: Biodistribution of compound in rat liver at 360 min after intravenous administration; type: ADME, organism-based; details: in vivo, 6 h; how it was run: as §2
# Rattus norvegicus [30] = assay: Biodistribution of compound in rat muscle at 180 min after intravenous administration; type: ADME, organism-based, Muscle tissue; details: in vivo, 3 h; how it was run: as §2
# Rattus norvegicus [31] = assay: Biodistribution of compound in rat eye at 360 min after intravenous administration; type: ADME, organism-based; details: in vivo, 6 h; how it was run: as §1
# Rattus norvegicus [32] = assay: Biodistribution of compound in rat blood at 1440 min after intravenous administration; type: ADME, organism-based; details: in vivo, 24 h; how it was run: as §1
# Rattus norvegicus [33] = assay: Biodistribution of compound in rat muscle at 90 min after intravenous administration; type: ADME, organism-based, Muscle tissue; details: in vivo, 1.5 h; how it was run: as §2
# Rattus norvegicus [34] = assay: Biodistribution of compound in rat bone at 90 min after intravenous administration; type: ADME, organism-based, Bone element; details: in vivo, 1.5 h; how it was run: as §1
# Rattus norvegicus [35] = assay: Biodistribution of compound in rat feces at 1440 min after intravenous administration; type: ADME, organism-based; details: in vivo, 24 h
# Rattus norvegicus [36] = assay: Biodistribution of compound in rat lung after 5 min of administration; type: ADME, organism-based; details: in vivo; how it was run: as §2
# Rattus norvegicus [37] = assay: Biodistribution of compound in rat liver at 180 min after intravenous administration; type: ADME, organism-based; details: in vivo, 3 h; how it was run: as §1
substance,measurement,setting,value
"Bis(1,3,5-trimethylbenzene)technetium",Dose/g,Rattus norvegicus [1],0.018 % dose
same,Plasma binding,[2],21%
same,Dose/g,Rattus norvegicus [3],1.9 % dose
same,Dose/g,Rattus norvegicus [4],0.3 % dose/organ
same,Dose/g,Rattus norvegicus [5],1.37 % dose
same,Dose/g,Rattus norvegicus [6],1.5 % dose/organ
same,Dose/g,Rattus norvegicus [7],1 % dose
same,Dose/g,Rattus norvegicus [8],5.8 % dose
same,Dose/g,Rattus norvegicus [9],0.016 % dose
same,Dose/g,Rattus norvegicus [10],0.2 % dose/organ
same,Dose/g,Rattus norvegicus [11],3.5 % dose/organ
same,Dose/g,Rattus norvegicus [12],0.36 % dose/organ
same,Dose/g,Rattus norvegicus [13],0.86 % dose
same,Dose/ml,Rattus norvegicus [14],26 % dose
same,Dose/g,Rattus norvegicus [15],10.4 % dose/organ
same,Dose/g,Rattus norvegicus [16],1.2 % dose
same,Dose/g,Rattus norvegicus [17],0.13 % dose/organ
same,Dose/g,Rattus norvegicus [18],7.9%
same,Dose/g,Rattus norvegicus [19],26 % dose/organ
same,Dose/g,Rattus norvegicus [20],0.98%
same,Dose/g,Rattus norvegicus [21],30 % dose/organ
same,Dose/g,Rattus norvegicus [22],1.14 % dose
same,Dose/ml,Rattus norvegicus [23],2.67 % dose
same,Dose/ml,Rattus norvegicus [24],16 % dose
same,Dose/ml,Rattus norvegicus [25],1.02 % dose
same,Plasma binding,Rattus norvegicus [26],11%
same,Dose/g,Rattus norvegicus [27],1.8 % dose/organ
same,Dose/g,Rattus norvegicus [28],0.9 % dose
same,Dose/g,Rattus norvegicus [29],0.8 % dose/organ
same,Dose/g,Rattus norvegicus [30],30 % dose/organ
same,Dose/g,Rattus norvegicus [31],0.019 % dose
same,Dose/ml,Rattus norvegicus [32],0.13 % dose
same,Dose/g,Rattus norvegicus [33],25 % dose/organ
same,Dose/g,Rattus norvegicus [34],1.4 % dose/organ
same,Dose/g,Rattus norvegicus [35],36.2 % dose
same,Dose/g,Rattus norvegicus [36],0.82%
same,Dose/g,Rattus norvegicus [37],1.9 % dose/organ
